Results of several laboratories.
Compare with care: the assays were run in different laboratories.
Target: MAP/microtubule affinity-regulating kinase 3 (MARK3, Homo sapiens, UniProt P27448)

SMILES	effect on	action	technique	tested at	quantity	result
Cn1cc(-c2cc(F)cc(N3CCn4c(cc5c4CCCC5)C3=O)c2CO)cc(Nc2ccc(N3CCN(C4COC4)CC3)cn2)c1=O	enzyme activity	inhibitor		0.1 µM	inhibition	6%
Cn1cncc1[C@](O)(COc1ccc(C#N)cc1-c1ccc(OC(F)(F)F)cc1)c1ccc(C#N)cc1	cell-free assay		competition with immobilised ligand	1 µM	remaining binding	100%
CC(C)(C)c1cc(C=C(C#N)C#N)cc(Br)c1O	enzyme activity	inhibitor		0.5 µM	remaining activity	105%
Nc1ncc(-c2nc(N3CCOCC3)nc(N3CCOCC3)n2)c(C(F)F)n1	binding		competition with immobilised ligand	10 µM	remaining binding	100%
Cc1nn(C)cc1-c1nc2c(N3CCN(Cc4ccc(Cl)cc4)CC3)c(Cl)cnc2[nH]1	binding		competition with immobilised ligand	1 µM	remaining binding	45%
O=c1[nH]c2ccccc2n1C1CCN(Cc2ccc(-c3[nH]c4cc5ncnc5cc4nc3-c3ccccc3)cc2)CC1	cell-free assay			0.5 µM	remaining signal	103%
COc1cc(Nc2ncc(F)c(Nc3ccc4c(n3)NC(=O)C(C)(C)O4)n2)cc(OC)c1OC	binding		competition with immobilised ligand	10 µM	inhibition	63%
COc1ncccc1-c1cnn2ccc(N3CCN(C(=O)OC(C)C)CC3)nc12	binding		competition with immobilised ligand	1 µM	remaining binding	96%
